The text below walks through data of ChEMBL document CHEMBL1156763, “1,8-Naphthyridines VIII. Novel 5-aminoimidazo[1,2-a] [1,8]naphthyridine-6-carboxamide and 5-amino[1,2,4]triazolo[4,3-a] [1,8]naphthyridine-6-carboxamide derivatives showing potent analgesic or anti-inflammatory activity, respectively, and completely devoid of acute gastrolesivity” (Eur J Med Chem, 2010).

Series [1] deals with Rattus norvegicus. Kind of series: Antiinflammatory activity against carrageenan-induced paw edema in Wistar rat assessed as inhibition of hind paw edema at 50 mg/kg, po administered 1 hr prior to carrageenan challenge measured after 3 hrs relative to control. The series is classed as functional. The method in brief:
(§1)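 Wistar rats of either sex (250–300 g), fasted overnight, gavaged with compound in 0.5% methylcellulose. 1 h later, 0.1 mL 1% carrageenan injected subcutaneously into the plantar hind paw. Paw volume read by plethysmometer right after injection and 3 h later. Control edema set as 100, % inhibition from swelling difference. Groups of 8–10; Student's t-test.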

For series [2], the system named is Mus musculus. Kind of series: Analgesic activity in Swiss mouse assessed as inhibition of acetic acid-induced writhing response at 50 mg/kg, po administered 1 hr before acetic acid challenge measured for 30 mins relative to control. Type of series: functional. In short, it runs like this: (§2)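 Mice of either sex (25–35 g), fasted overnight, dosed by oral gavage with test agent suspended in 0.5% methylcellulose; controls got vehicle alone. Each hind-limb full extension counted as a writhe over 30 min after the noxious agent. % inhibition from treated vs control writhing; groups of 8–10; Student's t-test. Dosing starts at 100 mg/kg, then halved stepwise.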

Series [3] relates to Mus musculus. Kind of series: Analgesic activity in Swiss mouse assessed as inhibition of acetic acid-induced writhing response at 25 mg/kg, po administered 1 hr before acetic acid challenge measured for 30 mins relative to control. The series is classed as functional. The method in brief:
as §2

In series [4] the test system is Rattus norvegicus. Kind of series: Antiinflammatory activity against carrageenan-induced paw edema in Wistar rat assessed as inhibition of hind paw edema at 100 mg/kg, po administered 1 hr prior to carrageenan challenge measured after 3 hrs relative to control. Type of series: functional. In short, it runs like this:
as §1

The test system of series [5] is Rattus norvegicus. Kind of series: Antiinflammatory activity against carrageenan-induced paw edema in Wistar rat assessed as inhibition of hind paw edema at 6.25 mg/kg, po administered 1 hr prior to carrageenan challenge measured after 3 hrs relative to control. Type of series: functional. The method in brief: as §1
Series [6] relates to Rattus norvegicus. Kind of series: Antiinflammatory activity against carrageenan-induced paw edema in Wistar rat assessed as inhibition of hind paw edema at 25 mg/kg, po administered 1 hr prior to carrageenan challenge measured after 3 hrs relative to control. The series is classed as functional. The method in brief: as §1
Series [7] relates to Rattus norvegicus. Kind of series: Acute gastrolesivity in Wistar rat assessed as appearance of gastric damage at 200 mg/kg, po after 5 hrs. Type of series: toxicity, organism-based, Stomach. As to conditions: in vivo. On the set-up: dose 200 mg/kg, route oral. In short, it runs like this: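 Wistar rats (250–300 g), either sex, fasted overnight; compound suspended in 0.5% methylcellulose, single oral gavage at 200 mg kg^-1 (1 mL 100 g^-1). Stomachs excised 5 h later, fixed in 2% formalin, opened along greater curvature, examined by stereomicroscope by blinded observer. Reported as number of animals with gastric damage over treated animals (eight per group).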

Series [8] deals with Rattus norvegicus. Kind of series: Antiinflammatory activity against carrageenan-induced paw edema in Wistar rat assessed as inhibition of hind paw edema at 12.5 mg/kg, po administered 1 hr prior to carrageenan challenge measured after 3 hrs relative to control. Type of series: functional. The method in brief: as §1
Series [9] deals with Mus musculus. Kind of series: Analgesic activity in Swiss mouse assessed as inhibition of acetic acid-induced writhing response at 100 mg/kg, po administered 1 hr before acetic acid challenge measured for 30 mins relative to control. Type of series: functional. The method in brief:
as §2

In series [10] the test system is Mus musculus. Kind of series: Sedative activity in Swiss mouse assessed as inhibition of spontaneous locomotor activity at 50 mg/kg, po dose measured for every 5 mins up to 90 mins. The series is classed as organism-based. On the set-up: dose 50 mg/kg, route oral. The method in brief: (§3)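 Overnight-fasted mice given compound (0.5% methylcellulose) or vehicle by oral gavage, then housed singly in an activity cage. Locomotion auto-recorded in 5-min intervals for 90 min; pulses of the final 30 min scored. % inhibition versus controls; runs between 9.00 and 13.00; groups of 8–10; Student's t-test.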

In series [11] the test system is Mus musculus. Kind of series: Analgesic activity in Swiss mouse assessed as inhibition of acetic acid-induced writhing response at 12.5 mg/kg, po administered 1 hr before acetic acid challenge measured for 30 mins relative to control. Type of series: functional. The method in brief:
as §2

For series [12], the system named is Mus musculus. Kind of series: Analgesic activity in Swiss mouse assessed as inhibition of acetic acid-induced writhing response at 6.25 mg/kg, po administered 1 hr before acetic acid challenge measured for 30 mins relative to control. Type of series: functional. The method in brief: as §2
Series [13] concerns Mus musculus. Kind of series: Analgesic activity in Swiss mouse assessed as inhibition of acetic acid-induced writhing response at 3.12 mg/kg, po administered 1 hr before acetic acid challenge measured for 30 mins relative to control. Type of series: functional.
Series [14] relates to Mus musculus. Kind of series: Analgesic activity in Swiss mouse assessed as inhibition of acetic acid-induced writhing response at 1.6 mg/kg, po administered 1 hr before acetic acid challenge measured for 30 mins relative to control. The series is classed as functional.
Series [15] deals with Mus musculus. Kind of series: Sedative activity in Swiss mouse assessed as inhibition of spontaneous locomotor activity at 100 mg/kg, po dose measured for every 5 mins up to 90 mins. The series is classed as organism-based. Further details: dose 100 mg/kg, route oral. The method in brief:
as §3

The subject of series [16] is Rattus norvegicus. Kind of series: Antiinflammatory activity against carrageenan-induced paw edema in Wistar rat assessed as inhibition of hind paw edema at 3.12 mg/kg, po administered 1 hr prior to carrageenan challenge measured after 3 hrs relative to control. The series is classed as functional. The method in brief: as §1
The subject of series [17] is Rattus norvegicus. Kind of series: Antiinflammatory activity against carrageenan-induced paw edema in Wistar rat assessed as inhibition of hind paw edema at 1.6 mg/kg, po administered 1 hr prior to carrageenan challenge measured after 3 hrs relative to control. The series is classed as functional. In short, it runs like this:
as §1

The test system of series [18] is Mus musculus. Kind of series: Sedative activity in Swiss mouse assessed as inhibition of spontaneous locomotor activity at 12.5 mg/kg, po dose measured for every 5 mins up to 90 mins. The series is classed as organism-based. Further details: dose 12.5 mg/kg, route oral. The method in brief:
as §3

For series [19], the system named is Mus musculus. Kind of series: Sedative activity in Swiss mouse assessed as inhibition of spontaneous locomotor activity at 10 mg/kg, po dose measured for every 5 mins upto 90 mins. The series is classed as functional. The method in brief:
as §3

The test system of series [20] is Rattus norvegicus. Kind of series: Antiinflammatory activity against carrageenan-induced paw edema in Wistar rat assessed as inhibition of hind paw edema at 10 mg/kg, po administered 1 hr prior to carrageenan challenge measured after 3 hrs relative to control. The series is classed as functional. In short, it runs like this:
as §1

Series [21] is filed under the species Mus musculus. Kind of series: animal or person. As to conditions: Swiss, po, read-out: INH.

Regarding `CCN(CC)C(=O)c1c(N(C)CC)c2cccnc2n2c(C(C)C)nnc12`, the figures for the inhibition in vivo at 50 mg/kg in series [1] and in series [2] were 67% and 59%, respectively. Also, the results for the inhibition in vivo at 25 mg/kg in [3] and in series [6] were 17% and 65%, respectively. Also, the inhibition in vivo at 100 mg/kg came out at 71% in [4] and 81% in series [9]. Further, the inhibition in vivo at 6.25 mg/kg in [5] stood at 42%. For the same compound, the Activity entry in series [7] is reported as “Non-toxic”. The inhibition in vivo at 12.5 mg/kg in series [8] is 51%. For the same compound, in [10], the inhibition at 50 mg/kg was determined as 22%.

As to `CCC(CC)Nc1c(C(=O)N(CC)CC)c2nnc(C(C)C)n2c2ncccc12`, the inhibition in vivo at 50 mg/kg in series [1] amounted to 47%; in series [2], 75%. In addition, the inhibition in vivo at 25 mg/kg in [3] is 58%; in series [6] it was 47%. The inhibition in vivo at 100 mg/kg in series [4] came out at 50%; in series [9] it was 91%. The figures for the inhibition in vivo at 6.25 mg/kg in [5] and in [12] were 11% and 36%, respectively. Moreover, the figures for the inhibition in vivo at 12.5 mg/kg in series [11] and in [8] were 49% and 45%, respectively. Also, the Activity result in series [7] was “Non-toxic”. Besides, in series [10], the inhibition at 50 mg/kg was 84%.

Turning to `CCN(CC)C(=O)c1c(N2CCN(C)CC2)c2cccnc2n2c(C(C)C)nnc12`, in series [2], the inhibition in vivo at 50 mg/kg came to 85%. In addition, in series [3], the inhibition in vivo at 25 mg/kg stood at 90%. For the same compound, the inhibition in vivo at 12.5 mg/kg in series [11] came to 92%. Further, in [7], the Activity entry is reported as “Non-toxic”. Moreover, the inhibition in vivo at 100 mg/kg in series [9] came out at 88%. The inhibition in vivo at 3.12 mg/kg in [13] came out at 85%. For the same compound, in series [10], the inhibition at 50 mg/kg turned out to be 100%. The inhibition in vivo at 6.25 mg/kg in series [12] was determined as 83%. Also, the inhibition in vivo at 1.6 mg/kg in series [14] came to 39%.

Take `CCNC(=O)c1c(NCC(C)C)c2cccnc2n2c(C(C)C)nnc12`: the inhibition in vivo at 50 mg/kg in series [1] amounted to 50%; in series [2] it was 21%. Besides, the inhibition in vivo at 100 mg/kg in [4] is 60%; in series [9], 81%. The inhibition in vivo at 6.25 mg/kg in series [5] worked out at 40%. Moreover, the inhibition in vivo at 25 mg/kg in [6] stood at 47%. Also, the Activity result in [7] is on record as “Non-toxic”. In addition, in series [8], the inhibition in vivo at 12.5 mg/kg amounted to 49%. Also, in [15], the inhibition at 100 mg/kg was found to be 48%. Besides, in [16], the inhibition in vivo at 3.12 mg/kg turned out to be 35%. Besides, the inhibition in vivo at 1.6 mg/kg in series [17] came to 18%.

In the case of `CCOc1cnc2c(C(=O)N(CC)CC)c(N3CCN(C)CC3)c3cccnc3n12`, the inhibition in vivo at 50 mg/kg in [2] was 62%. Further, the inhibition in vivo at 25 mg/kg in series [3] came to 54%. Moreover, the inhibition in vivo at 100 mg/kg in [4] worked out at 26%; in [9], 97%. For the same compound, in series [11], the inhibition in vivo at 12.5 mg/kg came out at 48%. In addition, the Activity entry in series [7] is “Non-toxic”. For the same compound, the inhibition at 100 mg/kg in series [15] was determined as 60%. In addition, in series [10], the inhibition at 50 mg/kg amounted to 46%. In addition, the inhibition in vivo at 6.25 mg/kg in series [12] is 17%. Also, the inhibition at 12.5 mg/kg in series [18] came to 15%.

Regarding `CN1C(=O)CN=C(c2ccccc2)c2cc(Cl)ccc21` [DIAZEPAM], the inhibition in vivo at 10 mg/kg in [19] worked out at 98%.

`COc1ccc2c(c1)c(CC(=O)O)c(C)n2C(=O)c1ccc(Cl)cc1` [INDOMETHACIN]: the values for the inhibition in vivo at 10 mg/kg in series [20] and in [21] were 51% and 84%, respectively.
